Source: PubChem (The Scripps Research Institute Molecular Screening Center)
LEDGF integ inh: blocks HIV-1 LEDGF/p75-dependent DNA integration | TR-FRET IN-LEDGF/p75 DNA integration, Eu/Cy5 | inhibition, % at 3.7 µM | 0.64% of 370,000 active;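 active means inhibition above the screen-wide mean plus 3 SD, cut at about 13% in these data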;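 further: signal is the Cy5 over europium emission ratio at 671 and 618 nm; 0% = plate median of compound wells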
MBD2 inh: inhibitors of human MBD2 binding to methylated oligonucleotide; TR-FRET; inhibition, % at 4.4 µM; 0.31% of 370,000 active; AID 686964; in the data active means inhibition above about 13%
TDP2 inh: blocks human TDP2 phosphodiesterase activity; recombinant TDP2, T5PNP hydrolysis, p-nitrophenol absorbance 415 nm; inhibition, % at 12.8 µM; 0.34% of 370,000 active; AID 720702;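 active means inhibition above the mean of all tested compounds plus 3 SD, set per campaign, cut at about 25% in these data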;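 further: 0% = DMSO with enzyme and 100% = buffer with substrate but no TDP2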
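Test system: human TDP2 enzyme; Input: 120 nM TDP2 per well; Buffer or medium: Mg2+-containing Tris-HCl buffer, pH 7.5; Reagent: 5 mM T5PNP; Dosing: 12.8 µM single point, 1% DMSO; Incubation: reaction 2 h, 37 °C; Detection: p-Nitrophenol epi absorbance; Read-out: % inhibition relative to enzyme-containing and enzyme-free wells; Replicates: single well per compound.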
UHRF1 binding: human UHRF1 methylated DNA binding inhibitors | Q96T88 | UHRF1 binding to methylated oligo, TR-FRET | inhibition, % at 4.4 µM | 0.75% of 370,000 active | AID 687016; in the data active means inhibition above about 21%;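 further: UHRF1 SRA domain binding a hemimethylated CpG hairpin DNA probe; 0% = median of test compound wells and 100% = reference inhibitor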
Target sequence (Q96T88 whole entry, looked up, the tested form may be a part): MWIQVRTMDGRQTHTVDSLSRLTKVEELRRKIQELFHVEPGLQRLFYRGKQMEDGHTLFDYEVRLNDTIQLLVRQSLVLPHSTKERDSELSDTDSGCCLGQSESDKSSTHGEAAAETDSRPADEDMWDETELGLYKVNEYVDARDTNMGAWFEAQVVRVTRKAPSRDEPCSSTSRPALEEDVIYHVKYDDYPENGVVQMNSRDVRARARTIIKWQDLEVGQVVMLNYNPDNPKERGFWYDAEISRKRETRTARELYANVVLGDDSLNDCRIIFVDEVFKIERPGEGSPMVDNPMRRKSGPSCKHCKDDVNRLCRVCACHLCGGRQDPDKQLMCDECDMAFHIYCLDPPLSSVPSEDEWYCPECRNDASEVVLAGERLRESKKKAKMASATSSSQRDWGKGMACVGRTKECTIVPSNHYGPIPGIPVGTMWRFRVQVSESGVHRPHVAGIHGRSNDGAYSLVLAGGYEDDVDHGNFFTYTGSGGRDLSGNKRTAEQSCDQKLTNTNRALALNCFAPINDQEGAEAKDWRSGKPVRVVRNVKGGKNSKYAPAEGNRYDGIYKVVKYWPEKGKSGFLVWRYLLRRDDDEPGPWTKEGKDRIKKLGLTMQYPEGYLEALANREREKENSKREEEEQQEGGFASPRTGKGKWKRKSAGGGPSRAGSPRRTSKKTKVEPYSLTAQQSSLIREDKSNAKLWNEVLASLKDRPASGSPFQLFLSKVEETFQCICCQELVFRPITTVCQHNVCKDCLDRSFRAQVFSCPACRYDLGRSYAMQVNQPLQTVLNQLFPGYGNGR
Active calls of the source: *. Sampled rows, rich in hits. Any-hit rate of the full collection: about 1.6%.

SMILES	LEDGF integ inh	MBD2 inh	TDP2 inh	UHRF1 binding
COc1ccc(C2=NOC(C(=O)N3CCCc4ccccc43)C2)cc1 (stereo not given)	0	6	4	1
CCS(=O)(=O)c1ccc2oc(SCC(=O)NCCc3ccc(OC)cc3)nc2c1	-5	0	0	29*
O=C(CCNC(=O)c1ccc(Br)cc1)NCCCN1CCOCC1	-2	6	5	23*
Cc1cccc(NC(=O)Cc2ccc(-c3ccccc3)cc2)n1	4	-6	5	0
Cc1ccc(N(C)S(=O)(=O)c2ccc(-c3cnc(C4CC4)o3)cc2)cc1	1	5	10	23*
Cc1ccc(S(=O)(=O)N2CCCCC2)cc1C(=O)OCC(=O)NC(=O)NC12CC3CC(CC(C3)C1)C2	1	-5	-4	45*
O=C(CSc1nnc(-c2ccncc2)o1)NC1CCCCC1	-4	5	4	4
CC1Cc2nc(SCC(=O)NCCc3ccccc3)n(C)c(=O)c2S1 (stereo not given)	-4	-3	-5	-1
COc1cc(CN(C(C)=O)c2ccccc2C(=O)O)ccc1[N+](=O)[O-]	-1	3	3	-1
Cc1ccc(NC(=O)[C@H](Cc2ccccc2)NC(=O)[C@@H]2Cc3ccccc3CN2)c(C)c1	2	13	4	27*
C=C(C)CNC(=S)NNC(=O)c1ccco1	3	-3	3	-2
COC(=O)c1ccc(Cn2cnc3c(cnn3-c3ccc(Cl)cc3)c2=O)o1	-3	-4	-3	32*
CCn1cc(C(=O)N[C@H](C(=O)NC(C)(C)CO)C(C)C)c(=O)c2cc3c(cc21)OCO3	0	-4	25*	-2
CC(C)Cc1nnc(NC(=O)CCS(=O)(=O)c2ccc(Cl)cc2)s1	4	11	8	24*
CCN(CC)C(=O)c1nc[nH]c1C(=O)N1CCN(C(=O)OC(C)(C)C)CC1	2	-5	-9	-1
CSc1ccccc1NC(=O)NCCCl	-1	2	1	22*
Cc1ccc(C2CC(=O)C=C(NCC(C)C)C2)cc1 (stereo not given)	-2	-2	6	0
COc1cc2c(c(OC)c1OC)-c1c(cc3c(c1O)OCO3)C[C@@H](C)[C@@H](C)C2	3	2	2	3
Cc1ccc(NC(=O)CN2C(=O)S/C(=C/c3ccc(-c4cccc(C(=O)O)c4)o3)C2=O)cc1	5	8	-9	23*
CC(C)C[C@@H](CNCC(=O)[C@H](CC(=O)O)NC(=O)c1[nH]cnc1C(=O)N[C@H](CN)CC(C)C)NC(=O)c1nc[nH]c1C(=O)N[C@@H](C)C(=O)O	-2	12	14	22*
NS(=O)(=O)c1ccc(CCNC(=O)CNC(=O)COc2ccccc2)cc1	3	-3	-13	-1
Cc1ccc(OCCC(=O)Nc2ccccc2C(=O)N2CCCCC2)cc1	-4	-2	9	1
N#CC1=C(N)Oc2cc(Nc3ccccc3)ccc2C1c1ccncc1 (stereo not given)	-2	-3	-5	-3
O=C(O)c1c2c(nc3ccccc13)/C(=C/c1ccc(O)cc1)CC2	10	11	15	37*
COc1ccc(CNCC#CC2=CCCCC2)c(OC)c1	3	0	-4	-2
SMILES	LEDGF integ inh	MBD2 inh	TDP2 inh	UHRF1 binding
COc1cccc(NC(=S)N(CCCN2CCOCC2)C(C)c2cc3ccccc3o2)c1 (stereo not given)	1	-9	3	-1
CCOC(=O)C1=C(Cc2ccc(F)cc2)C(=O)c2ccccc2C1=O	9	-6	31*	-5
Cc1cccc(NC(=S)N(CCCN2CCOCC2)Cc2cn(C)c3ccccc23)c1	0	1	-4	42*
CCS(=O)(=O)c1nc(S(=O)(=O)c2ccc(Cl)cc2)c(NCCCN2CCOCC2)s1	3	-1	5	-2
Cc1ccc(NC(=O)C2Cc3ccccc3O/C2=N\O)cc1C (stereo not given)	4	3	7	21*
O=C(O)CC(C(=O)O)N1C(=O)/C(=C/c2ccc(-c3nc4ccccc4s3)o2)SC1=S (stereo not given)	53*	34*	13	79*
CC1CCCCC1n1c(-c2cccnc2)n[nH]c1=S (stereo not given)	0	-1	-3	72*
CCCc1nc2ccc(C(=O)OC)cn2c1Cc1ccccc1OC	4	-4	5	23*
Cc1ccc(Cl)cc1N1CCN(C(=O)CCS(=O)(=O)c2ccc3c(c2)NC(=O)CO3)CC1	2	-1	-21	23*
CC(=O)N(Cc1ccc(F)cc1)C1=C(NCCc2ccccc2)C(=O)c2ccccc2C1=O	23*	1	8	2
O=C1C2=C(c3ccccc31)[N+](=O)C1CCCCC1N2[O-] (stereo not given)	6	-12	25*	-16
COc1ccc2c(c1)N[C@@](CCN1C(=O)c3ccccc3C1=O)(c1[nH]c3ccccc3c1CCN1C(=O)c3ccccc3C1=O)C2=O	-5	0	-2	14
Cc1ccc2cc(C)c3nnc(SCC(=O)c4cccs4)n3c2c1C	-2	-9	-5	-3
Cc1ccc(C(=O)O)cc1-c1ccc(/C=C2\SC(=O)N(CC(=O)Nc3ccccc3)C2=O)o1	3	6	12	22*
COc1ccccc1NC(=O)/C(=C/c1cccc([N+](=O)[O-])c1)c1ccccc1	-5	-3	-5	47*
O=S(=O)(Nc1ccc(-c2ccc3nncn3n2)cc1)c1cccc(F)c1	-1	9	12	24*
CC(C)c1ccc(S(=O)(=O)/N=C2\C=C(NS(=O)(=O)c3ccccc3)C(=O)c3ccccc32)cc1	25*	-16	25*	-4
COc1ccccc1C(=O)NCC(=O)N/N=C/c1ccc([N+](=O)[O-])cc1	1	-5	5	25*
CN(CC(=O)Nc1cccc(F)c1)C(=O)c1ccc(COc2ccccc2)cc1	-3	4	-3	0
COc1ccc(NC(=O)CSc2ccccn2)c([N+](=O)[O-])c1	3	1	-7	1
CCc1nnc(NC(=O)CSc2sc3c(O)cc(=O)[nH]c3c2C#N)s1	13	13*	25*	35*
COc1cc(S(=O)(=O)N(Cc2cccnc2)Cc2ccco2)ccc1-n1cnnn1	9	11	7	21*
O=C(NC1CCN(Cc2ccccc2)CC1)c1cncc(Br)c1	-5	9	-7	21*
COCCNC(=O)C(c1ccc(F)cc1)N(C(=O)CCC(=O)Nc1nccs1)c1ccc(C)cc1 (stereo not given)	4	-1	-11	21*
C/C(O)=c1/cnc2nc3ccccc3n2c1=O	-1	2	-7	-1
Cc1[nH][nH]c(=O)c1C(c1cc2c(cc1Br)OCO2)c1c(C)[nH][nH]c1=O	0	1	0	-10
CC(C)(C)OC(=O)NC1CCN(c2nc(-c3ccc(Br)cc3)cs2)CC1	-3	-2	3	0
O=C(c1ccco1)N(Cc1cccc(F)c1)C1CCS(=O)(=O)C1 (stereo not given)	-4	6	-1	21*
OCc1cn(-c2ccccc2)nc1-c1ccco1	-3	1	3	-2
CCCCNC(=O)C1(C)CCCCN1C(=O)c1c(Cl)cccc1Cl (stereo not given)	3	-3	0	2
